# Assay outcomes deposited in PubChem BioAssay by Broad Institute.
# Only some compounds are listed: those with a hit (about 1.5% of all), similar ones and a draw of the others.
# RAD52 anneal inh = RAD52 DNA annealing inhibitors, primary screen, biochemical, FRET, single point, set 2; DNA repair protein RAD52 homolog (Homo sapiens), P43351; recombinant RAD52 DNA annealing, FRET fluorescence; inhibition, % at 18.7 µM; actives 0.46% (n = 360,000); AID 651710, 2012;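 active = every replicate showing at least 50% inhibition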
# ERAP1 inh = human ERAP1 aminopeptidase inhibitors, primary screen, biochemical, single point, plate reader; AID 652197, 2013; actives 0.15% (n = 340,000); inhibition, % at 10.7 µM; recombinant ERAP1, Leu-AMC fluorescence, 60 min;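 active = mean replicate inhibition of at least 30%, or all replicates individually reaching that 30% level; inactive = mean below 30% and not every replicate reaching it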;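 also: 0% = neutral control wells and 100% = L-leucinethiol positive control wells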
# MLL AF4-AF9 inh = inhibitors of AF4 peptide binding to AF9, primary screen, biochemical, AlphaScreen, biotin-AF4 peptide, FLAG-AF9, single point; Protein AF-9 (Homo sapiens), P42568; inhibition, % at 10 µM; actives 0.47% (n = 350,000);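 active = every replicate reaching a set inhibition limit, whatever the replicate mean, cut at about 25% in these data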;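 also: 0% = plate neutral control median and 100% = total signal loss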
# Target sequence (P42568 whole entry, looked up): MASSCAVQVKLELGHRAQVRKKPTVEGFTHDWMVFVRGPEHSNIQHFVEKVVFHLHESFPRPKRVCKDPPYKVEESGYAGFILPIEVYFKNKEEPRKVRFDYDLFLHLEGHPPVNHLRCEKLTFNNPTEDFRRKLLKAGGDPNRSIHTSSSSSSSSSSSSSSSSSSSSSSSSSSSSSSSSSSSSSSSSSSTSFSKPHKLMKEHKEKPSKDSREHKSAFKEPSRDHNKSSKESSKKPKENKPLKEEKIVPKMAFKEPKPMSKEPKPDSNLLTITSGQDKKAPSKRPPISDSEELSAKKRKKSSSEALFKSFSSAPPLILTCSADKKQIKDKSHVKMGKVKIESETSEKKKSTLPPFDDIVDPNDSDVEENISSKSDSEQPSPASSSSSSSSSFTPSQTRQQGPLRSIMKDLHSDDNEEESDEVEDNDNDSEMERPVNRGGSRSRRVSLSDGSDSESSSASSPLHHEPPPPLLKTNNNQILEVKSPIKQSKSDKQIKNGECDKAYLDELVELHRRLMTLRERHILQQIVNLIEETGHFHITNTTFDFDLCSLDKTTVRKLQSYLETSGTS
# S100A4 inh HTS = inhibitors of S100A4-myosin IIA peptide binding, primary screen, biochemical, fluorescence polarization, TAMRA-MyoIIA peptide; inhibition, % at 10.7 µM; actives 0.14% (n = 360,000);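 active = mean inhibition of at least 70% across replicates, with every replicate also reaching that level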
# Target sequence (P26447 whole entry, looked up): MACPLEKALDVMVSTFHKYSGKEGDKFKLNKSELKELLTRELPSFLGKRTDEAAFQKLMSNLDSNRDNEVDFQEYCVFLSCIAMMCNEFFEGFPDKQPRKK
#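 System – human S100A4 monomer protein, biochemical binding assay · Buffer or medium – Calcium-containing HEPES buffer, pH 7.2 · Timing – 5 min between mix addition and reading · Also added – TAMRA-labelled myosin IIA heavy-chain peptide probe, 5 nM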
# INS-1E GSIS act = GLuc luminescence reporter in INS-1E cells, primary screen for activators of glucose-dependent secretion of insulin | activation, % at 16.6 µM | actives 0.61% (n = 370,000) | INS-1E GLuc reporter insulin secretion, 2-3 h | AID 743287, 2014;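 active = lowest replicate activation of at least 40%, so every replicate reaches that level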;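 also: 0% = median of neutral control wells and 100% = median of IBMX positive control wells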
# The depositor's hits bear a star; i = inactive; u = inconclusive; x = not tested or not shown.
SMILES,RAD52 anneal inh,ERAP1 inh,MLL AF4-AF9 inh,S100A4 inh HTS,INS-1E GSIS act
O=C(Nc1ccccc1)N1CC(=O)N2[C@H](C1)[C@H](c1ccc(-c3ccc(F)cc3)cc1)[C@@H]2CO,x,x,x,x,-13.1
C[C@@H]1CN([C@@H](C)CO)C(=O)c2cc(/C=C/c3ccccc3)cnc2O[C@@H]1CN(C)Cc1cncnc1,1.2,2.6,2.1,-7.1,3.7
Cn1c(=O)[nH]c(=O)c2c1nc(N1CCCC1)n2CCO,-2.2,-1.8,1.3,-1.5,-0.4
Cc1c(CCOC(=O)C23CC4CC(CC(C)(C4)C2)C3)sc[n+]1CC(=O)c1ccccc1,41.9,6.8,13.5,-3.8,x
C/C=C/Cn1c(N(C)Cc2ccccc2)nc2c1c(=O)[nH]c(=O)n2C,-38.8,1.2,3.3,-7.8,46.5*
CO[C@H]1O[C@H](CO)[C@@H](OC(=O)Nc2ccccc2)[C@H](OC(=O)Nc2ccc3c(c2)OCO3)[C@@H]1OC(=O)Nc1ccc2c(c1)OCO2,-1.6,-1.1,27.1*,-4.6,x
CCc1c(C)c2cc(Cl)c(O)c(CN(CC)CC)c2oc1=O,5.7,84.8*,5.0,-1.9,-1.2
O=C(NCC1OCCc2ccccc21)c1ccc(NC(=O)c2ccccc2Cl)cc1 (stereo not given),x,x,x,x,-9.8
C[C@@H]1O[C@H](C2CCCC2)CC2=C1C(=O)OC(C)(C)O2,3.1,-2.7,-2.0,0.9,59.5*
Cn1ccc2c(N(Cc3ccccc3)Cc3ccccc3)cc3c(c21)C1CCC3C1 (stereo not given),-11.7,x,6.1,-7.3,15.1
CN(C)CCCNC(=O)C[C@@H]1CC[C@H]2[C@@H](COC[C@H](O)CN2CC2CCCCC2)O1,64.7*,-0.1,-0.4,1.2,13.3
COc1ccc2c3c([nH]c2c1)[C@@H](CO)N(C(=O)Nc1ccc(F)cc1)CC31CCN(S(=O)(=O)c2cn(C)cn2)CC1,11.3,-0.1,4.0,10.4,-11.2
O=C(Nc1cccc(Cl)c1)N[C@H]1CC[C@H](CCNC(=O)C2CCCC2)O[C@H]1CO,5.3,3.4,-1.3,131.9*,-12.2
COc1ccc(CN(C)C(=O)COC(=O)c2ccc3c(c2)OCO3)cc1OC,x,x,x,x,63.5*
CNC[C@@H]1Oc2ccc(N)cc2C(=O)N(C)C[C@H]1C,x,x,x,x,4.3
O=C(NCC1OCCc2ccccc21)c1ccc(NC(=O)c2ccc(Cl)cc2Cl)cc1 (stereo not given),x,x,x,x,267.5*
CSc1ccc(-c2cc3c(c4c2ccn4C)C2CCC3C2)cc1 (stereo not given),-11.6,0.0,6.5,-18.0,6.1
Cc1cccc2nc(-c3ccco3)c(Nc3ccccc3)n12,-18.0,3.0,2.4,0.8,41.0*
COc1ccc(CCNC(=O)COC(=O)C2CC2C)cc1OC (stereo not given),-17.8,-5.8,-1.2,0.1,57.3*
COc1ccc(NC(=O)N2CCCCN3[C@@H](CO)[C@@H](c4ccc(C#Cc5ccccc5)cc4)[C@@H]3C2)cc1,96.6*,-2.9,20.8,-13.0,x
COc1cccc(CNC(=O)C[C@H]2C=C[C@@H](NS(=O)(=O)c3ccccc3OC)[C@@H](CO)O2)c1,x,x,x,x,11.5
C[C@@H]1CN([C@@H](C)CO)S(=O)(=O)c2ccc(C#Cc3ccccc3)cc2O[C@@H]1CN(C)C(=O)CN(C)C,50.5*,0.3,13.3,8.5,39.2
Cc1ccccc1S(=O)(=O)N1CC(=O)N2[C@H](C1)[C@@H](c1ccc(C#CCC(C)C)cc1)[C@@H]2CO,-16.9,-0.2,-3.7,17.7,15.5
CN(CCCC1CCCC1)C(=O)CCc1nnc(-c2ccccc2)o1,1.4,-0.7,47.5*,0.1,-20.0
CC(=O)Nc1ccc2c(c1)C(=O)N(C)C[C@H](C)[C@@H](CN(C)C(=O)NC(C)C)O2,x,x,x,x,2.5
SMILES,RAD52 anneal inh,ERAP1 inh,MLL AF4-AF9 inh,S100A4 inh HTS,INS-1E GSIS act
Nc1ccc(N2CCN(c3ccc(Cl)c(Cl)c3)CC2)cc1,-14.0,2.1,27.4*,8.0,x
O=C(Nc1ccc(N2CCOCC2)cc1N1CCOCC1)c1ccccc1,-4.4,1.5,-0.3,-4.0,0.2
COCCn1c(=O)[nH]c2cc(C(=O)Nc3cc(OC)c(OC)c(OC)c3)ccc2c1=O,0.6,0.0,4.5,1.8,46.9*
Nc1ccccc1N=Nc1ccccc1N,-14.1,2.6,u,-5.3,-3.0
C[C@@H]1CN([C@H](C)CO)C(=O)c2cc(NS(=O)(=O)c3cn(C)cn3)ccc2O[C@H]1CN(C)C(=O)NC1CCCCC1,15.6,-0.4,-1.1,3.0,30.7
O=C(c1cccs1)N(Cc1ccccn1)Cc1ccco1,x,x,x,x,73.1*
Cc1ccc(NC(=O)COC(=O)c2cc(-c3cccs3)nn2-c2ccccc2)cc1[N+](=O)[O-],x,x,x,x,69.2*
CCCCc1nc2sc3c(=O)n(N)cnc3c2c2c1CCCC2,-14.7,-4.0,-0.8,-5.5,8.6
Cc1cc(C)cc(C(=O)N2CCC(CCC(=O)NC3CC3)CC2)c1,-12.8,1.4,-2.8,2.7,2.7
COc1ccccc1NC(=O)N[C@H]1C=C[C@H](CC(=O)N2CCC(Cc3ccccc3)CC2)O[C@@H]1CO,-1.2,2.8,-10.8,103.5*,-5.4
CO[C@H](CN(C)C(=O)Nc1ccc(C(F)(F)F)cc1)[C@H](C)CN(Cc1ccccc1Cl)[C@H](C)CO,-2.1,-0.1,1.4,8.6,-12.0
C=CCN=c1scc(-c2ccco2)n1/N=C/c1ccc(O)c(O)c1O,-7.1,-2.5,-1.0,6.1,-0.1
COc1ccc(NC(=O)Nc2ccc3c(c2)C(=O)N([C@H](C)CO)C[C@@H](C)[C@@H](CN(C)Cc2ccccc2)OCCCC[C@@H](C)O3)cc1,48.8,-2.3,18.1,-10.2,-23.7
CCN(CC)S(=O)(=O)c1ccc(S(=O)(=O)NCc2cccs2)cc1,-11.7,-1.4,0.5,1.1,21.5
Nc1cc2c(cc1Cl)-c1ccccc1C2,3.0,-2.1,50.2*,-4.1,x
CO[C@H]1CN(C)C(=O)c2ccc(NC(=O)C3CC3)cc2OC[C@H](C)N(CC2CC2)C[C@@H]1C,-5.0,-4.5,1.1,11.8,7.8
